Here are results for 25 molecules from ChEMBL document CHEMBL3272208, “(Vinylaryloxy)acetic acids. A new class of diuretic agents. 3. ((2-Nitro-1-alkenyl)aryloxy)acetic acids” (1976).

The test system of assay [1] is Canis familiaris. Kind of assay: Diuretic activity in mongrel dog assessed as sodium level in excreted urine at 1 mg/kg, iv measured […] after dosage (reference value: 3 to 95 uequiv/min). The class given is functional, Canis lupus familiaris. In outline: (§1)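 Compounds were given iv to dogs as Na salts in H2O. The baseline is the mean of two 15-min periods before dosing. The response is the mean of two consecutive 15-min periods of maximal Na+ excretion, usually 15–45 min post-dose. Na+, K+ and Cl- are in μequiv/min and urine volume in ml/min, reported as control/drug.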

In assay [2] the test system is Canis familiaris. Kind of assay: Diuretic activity in mongrel dog assessed as volume of excreted urine at 1 mg/kg, iv measured between 15 to 45 mins after dosage (reference value: 1 to 4 ml/min). Type of assay: functional, Canis lupus familiaris. In outline: (§2)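 Compounds were given iv to dogs as Na salts in H2O. […] The baseline is the mean of two 15-min periods before dosing. The response is the mean of two consecutive 15-min periods of maximal Na+ excretion, usually 15–45 min post-dose. Na+, K+ and Cl- are in μequiv/min and urine volume in ml/min, reported as control/drug.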

Assay [3] deals with Canis familiaris. Kind of assay: Diuretic activity in mongrel dog assessed as potassium level in excreted urine at 1 mg/kg, iv measured between 15 to 45 mins after dosage (reference value: 6 to 47 uequiv/min). Type of assay: functional, Canis lupus familiaris. The essentials:
as §2

The subject of assay [4] is Canis familiaris. Kind of assay: Diuretic activity in mongrel dog assessed as chloride level in excreted urine at 1 mg/kg, iv measured between 15 to 45 mins after dosage (reference value: 1 to 70 uequiv/min). Type of assay: functional, Canis lupus familiaris. The essentials: as §1
In assay [5] the test system is Canis familiaris. Kind of assay: Diuretic activity in mongrel dog assessed as sodium level in excreted urine at 5 mg/kg, iv measured […] after dosage (reference value: 1 to 91 uequiv/min). Type of assay: functional, Canis lupus familiaris. In outline:
as §2

In assay [6] the test system is Canis familiaris. The assay is described as follows: Diuretic activity in mongrel dog assessed as volume of excreted urine at 5 mg/kg, iv measured between 15 to 45 mins after dosage (reference value: 1 to 5 ml/min). Type of assay: functional, Canis lupus familiaris. In outline:
as §2

Assay [7] deals with Canis familiaris. The assay is described as follows: Diuretic activity in mongrel dog assessed as chloride level in excreted urine at 5 mg/kg, iv measured between 15 to 45 mins after dosage (reference value: 1 to 65 uequiv/min). The class given is functional, Canis lupus familiaris. The essentials:
as §2

For assay [8], the system named is Canis familiaris. Kind of assay: Diuretic activity in mongrel dog assessed as potassium level in excreted urine at 5 mg/kg, iv measured between 15 to 45 mins after dosage (reference value: 12 to 70 uequiv/min). The class given is functional, Canis lupus familiaris. The essentials: as §2
The subject of assay [9] is Canis familiaris. The assay is described as follows: Diuretic activity in mongrel dog assessed as potassium level in excreted urine at 1 mg/kg, po measured for 6 hrs (reference value: 1 mequivalents). Type of assay: functional, Canis lupus familiaris.
For assay [10], the system named is Canis familiaris. The assay is described as follows: Diuretic activity in mongrel dog assessed as chloride level in excreted urine at 1 mg/kg, po measured for 6 hrs (reference value: 2 mequivalents). The class given is functional, Canis lupus familiaris.
Assay [11] deals with Canis familiaris. Kind of assay: Diuretic activity in mongrel dog assessed as sodium level in excreted urine at 1 mg/kg, po measured for 6 hrs (reference value: 2 mequivalents). The class given is functional, Canis lupus familiaris.
Assay [12] deals with Canis familiaris. The assay is described as follows: Diuretic activity in mongrel dog assessed as volume of excreted urine at 1 mg/kg, po measured for 6 hrs (RVb = 180 ml).
Assay [13] relates to Canis familiaris. Kind of assay: Diuretic activity in mongrel dog assessed as sodium level in excreted urine at 10 mg/kg, iv measured […] after dosage (reference value: 5 to 66 uequiv/min). The class given is functional, Canis lupus familiaris. In outline:
as §2

The test system of assay [14] is Canis familiaris. The assay is described as follows: Diuretic activity in mongrel dog assessed as potassium level in excreted urine at 10 mg/kg, iv measured between 15 to 45 mins after dosage (reference value: 7 to 63 uequiv/min). The class given is functional, Canis lupus familiaris. In outline: as §2
For assay [15], the system named is Canis familiaris. The assay is described as follows: Diuretic activity in mongrel dog assessed as volume of excreted urine at 10 mg/kg, iv measured between 15 to 45 mins after dosage (reference value: 1 to 4 ml/min). Type of assay: functional, Canis lupus familiaris. The essentials:
as §2

Assay [16] relates to Canis familiaris. Kind of assay: Diuretic activity in mongrel dog assessed as chloride level in excreted urine at 10 mg/kg, iv measured between 15 to 45 mins after dosage (reference value: 3 to 64 uequiv/min). Type of assay: functional, Canis lupus familiaris. In outline: as §1

With `CC/C(=C\c1ccc(OCC(=O)O)c2ccccc12)[N+](=O)[O-]`, the Activity in the assay on Canis familiaris [1] is 1848 uEq/min; in the assay with Canis familiaris [2], 13 mL/min; in the assay on Canis familiaris [3] it was 179 uEq/min; in the assay on Canis familiaris [4] it was 2036 uEq/min.
Turning to `CC/C(=C\c1ccc(OCC(=O)O)cc1Cl)[N+](=O)[O-]`, the Activity amounted to 1398 uEq/min with Canis familiaris [1], 13 mL/min in the assay with Canis familiaris [2], 101 uEq/min in the assay on Canis familiaris [3] and 1431 uEq/min with Canis familiaris [4].
With `C/C(=C\c1ccc(OCC(=O)O)c(Cl)c1)[N+](=O)[O-]`, the Activity amounted to 734 uEq/min with Canis familiaris [1], 8 mL/min in the assay with Canis familiaris [2], 142 uEq/min in the assay with Canis familiaris [3] and 766 uEq/min in the assay on Canis familiaris [4].
For `CC/C(=C\c1ccc(OCCCC(=O)O)c(Cl)c1Cl)[N+](=O)[O-]`, the Activity in the assay on Canis familiaris [5] stood at 62 uEq/min; in the assay with Canis familiaris [6], 3 mL/min; with Canis familiaris [7] it was 28 uEq/min; in the assay with Canis familiaris [8], 29 uEq/min.
Take `C/C(=C\c1ccc(OCC(=O)O)cc1Cl)[N+](=O)[O-]`: the Activity came out at 683 uEq/min with Canis familiaris [1]; 5 milliequivalent in the assay on Canis familiaris [9]; 22 milliequivalent in the assay on Canis familiaris [10]; 7 mL/min in the assay with Canis familiaris [2]; 16 milliequivalent in the assay with Canis familiaris [11]; 92 uEq/min in the assay on Canis familiaris [3]. Also, the Activity stood at 402 mL with Canis familiaris [12] and 765 uEq/min in the assay with Canis familiaris [4].
As for `CCCCC/C(=C\c1ccc(OCC(=O)O)c(Cl)c1Cl)[N+](=O)[O-]`, the Activity with Canis familiaris [1] was 179 uEq/min; in the assay with Canis familiaris [9], 3 milliequivalent; in the assay on Canis familiaris [10], 9 milliequivalent; in the assay on Canis familiaris [2] it was 3 mL/min; in the assay with Canis familiaris [11], 10 milliequivalent; in the assay with Canis familiaris [3], 56 uEq/min. Moreover, the results for the Activity in the assay on Canis familiaris [12] and in the assay with Canis familiaris [4] were 413 mL and 269 uEq/min, respectively.
Consider `C/C(=C\c1cc(Cl)cc(Cl)c1OCC(=O)O)[N+](=O)[O-]`, for which the Activity came to 80 uEq/min with Canis familiaris [5], 3 mL/min in the assay on Canis familiaris [6], 41 uEq/min in the assay with Canis familiaris [7] and 25 uEq/min in the assay on Canis familiaris [8].
For `CC/C(=C\c1ccc(OCC(=O)O)c(C)c1C)[N+](=O)[O-]`, the Activity in the assay with Canis familiaris [1] is 1583 uEq/min; in the assay on Canis familiaris [2], 13 mL/min; in the assay with Canis familiaris [3] it was 118 uEq/min; with Canis familiaris [4] it was 1650 uEq/min.
In the case of `CC/C(=C\c1ccc(C(=O)O)cc1Cl)[N+](=O)[O-]`, the Activity came out at 182 uEq/min in the assay with Canis familiaris [13], 63 uEq/min in the assay with Canis familiaris [14], 3 mL/min in the assay with Canis familiaris [15] and 146 uEq/min in the assay with Canis familiaris [16].
Consider `O=C(O)COc1ccc(/C=C/[N+](=O)[O-])cc1Cl`, for which the Activity with Canis familiaris [13] was found to be 201 uEq/min; in the assay with Canis familiaris [14], 65 uEq/min; in the assay on Canis familiaris [15], 3 mL/min; in the assay on Canis familiaris [16] it was 146 uEq/min.
In the case of `CCCC/C(=C\c1ccc(OCC(=O)O)c(Cl)c1Cl)[N+](=O)[O-]`, the Activity in the assay with Canis familiaris [1] came to 322 uEq/min; with Canis familiaris [2], 4 mL/min; with Canis familiaris [3] it was 78 uEq/min; in the assay with Canis familiaris [4], 364 uEq/min.
As for `CC/C(=C\c1cc(Cl)ccc1OCC(=O)O)[N+](=O)[O-]`, the Activity with Canis familiaris [5] was found to be 117 uEq/min; in the assay with Canis familiaris [6], 4 mL/min; in the assay on Canis familiaris [7], 75 uEq/min; in the assay on Canis familiaris [8], 48 uEq/min.
For `CC(=O)/C=C/c1ccc(OCC(=O)O)c(Cl)c1Cl`, the Activity in the assay with Canis familiaris [5] turned out to be 911 uEq/min; in the assay with Canis familiaris [6], 8 mL/min; in the assay with Canis familiaris [7] it was 1080 µequiv/min; in the assay with Canis familiaris [8] it was 76 uEq/min.
In the case of `CC/C(=C\c1ccc(OCC(=O)O)c(Cl)c1Cl)[N+](=O)[O-]`, the Activity was 1174 uEq/min in the assay on Canis familiaris [1]; 5 milliequivalent with Canis familiaris [9]; 28 milliequivalent in the assay on Canis familiaris [10]; 10 mL/min in the assay with Canis familiaris [2]; 26 milliequivalent in the assay with Canis familiaris [11]; 89 uEq/min with Canis familiaris [3]. Moreover, the Activity in the assay on Canis familiaris [12] stood at 465 mL; with Canis familiaris [4] it was 1295 uEq/min.
For the molecule `C/C(=C\c1cc(Cl)ccc1OCC(=O)O)[N+](=O)[O-]`, the Activity with Canis familiaris [1] is 22 uEq/min; in the assay with Canis familiaris [2], 2 mL/min; in the assay with Canis familiaris [3], 17 uEq/min; in the assay with Canis familiaris [4], 7 uEq/min.
For `C/C(=C\c1ccc(C(=O)O)cc1Cl)[N+](=O)[O-]`, the Activity stood at 364 uEq/min with Canis familiaris [13], 45 uEq/min with Canis familiaris [14], 7 mL/min in the assay on Canis familiaris [15] and 335 uEq/min in the assay with Canis familiaris [16].
For `O=C(O)COc1ccc(/C=C/[N+](=O)[O-])c(Cl)c1Cl`, the Activity in the assay with Canis familiaris [1] is 132 uEq/min; in the assay on Canis familiaris [2], 4 mL/min; in the assay on Canis familiaris [3] it was 7 uEq/min; in the assay on Canis familiaris [4] it was 47 uEq/min.
For `C/C(=C\c1ccc(OCC(=O)O)c2ccccc12)[N+](=O)[O-]`, the Activity is 1612 uEq/min in the assay with Canis familiaris [1]; 7 milliequivalent in the assay on Canis familiaris [9]; 39 milliequivalent with Canis familiaris [10]; 15 mL/min in the assay with Canis familiaris [2]; 33 milliequivalent in the assay on Canis familiaris [11]; 128 uEq/min with Canis familiaris [3]. In addition, the Activity with Canis familiaris [12] was found to be 538 mL; with Canis familiaris [4], 1659 uEq/min.
On to `CC/C(=C\c1cccc(OCC(=O)O)c1)[N+](=O)[O-]`, for which the Activity in the assay with Canis familiaris [13] amounted to 452 uEq/min; in the assay with Canis familiaris [14], 76 uEq/min; in the assay on Canis familiaris [15], 7 mL/min; with Canis familiaris [16], 639 uEq/min.
For `O=C(O)COc1ccc(/C=C/[N+](=O)[O-])cc1`, the Activity with Canis familiaris [5] is 80 uEq/min; in the assay on Canis familiaris [6], 2 mL/min; in the assay with Canis familiaris [7] it was 5 uEq/min; with Canis familiaris [8], 35 uEq/min.
Take `O=C(O)COc1c(Cl)cc(Cl)cc1/C=C/[N+](=O)[O-]`: the Activity with Canis familiaris [5] stood at 33 uEq/min; in the assay with Canis familiaris [6], 2 mL/min; in the assay on Canis familiaris [7] it was 3 uEq/min; in the assay on Canis familiaris [8] it was 33 uEq/min.
With `CC/C(=C\c1ccc(OC(C)C(=O)O)c(Cl)c1Cl)[N+](=O)[O-]` (stereo unspecified), the Activity worked out at 490 uEq/min with Canis familiaris [1], 7 mL/min with Canis familiaris [2], 67 uEq/min in the assay on Canis familiaris [3] and 528 uEq/min in the assay with Canis familiaris [4].
On to `CC/C(=C\c1ccc(OCC(=O)O)c(Cl)c1)[N+](=O)[O-]`, for which the Activity amounted to 1618 uEq/min in the assay on Canis familiaris [1], 15 mL/min in the assay on Canis familiaris [2], 131 uEq/min with Canis familiaris [3] and 1727 uEq/min with Canis familiaris [4].
In the case of `C/C(=C\c1ccc(OC(C)C(=O)O)c(Cl)c1Cl)[N+](=O)[O-]` (stereo unspecified), the Activity was 1191 uEq/min with Canis familiaris [5], 9 mL/min with Canis familiaris [6], 1228 uEq/min with Canis familiaris [7] and 74 uEq/min in the assay with Canis familiaris [8].
Turning to `CC/C(=C\c1cc(Cl)cc(Cl)c1OCC(=O)O)[N+](=O)[O-]`, the Activity with Canis familiaris [13] worked out at 71 uEq/min; with Canis familiaris [14], 29 uEq/min; with Canis familiaris [15] it was 3 mL/min; in the assay with Canis familiaris [16], 6 uEq/min.
